pEC50, pKi: −log10 of the molar value. Active and inactive are the calls of the source. The rule behind the calls is not given here. Peptide text beside a SMILES is read from it. * marks the point of attachment. AMC = Cc1cc(=O)oc2cc(N*)ccc12; Boc = CC(C)(C)OC(=O)*
Assays:
[1] = tested on: West Nile virus; assay: Inhibition of West Nile virus EG101 NS2BH/NS3 serine protease after 15 mins using Z-Val-Lys-Arg-MNA substrate assessed as increase in apparent Km/apparent Vmax ratio of substrate by Sigma plot
Summary of the method: (§1)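 Steady-state kinetics with purified NS2BH/NS3 protease. Enzyme preincubated 15 min at room temperature with inhibitor at 0, 1.5, 2.5, 5 or 10 µM. Substrate then added at eight concentrations (10–400 µM) for 15 min. AMC or MNA fluorescence converted to rate via a standard curve. Kmapp/Vmaxapp and 1/Vmaxapp plotted against inhibitor concentration; Ki from kinetic fitting; repeated three times.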

[2] = Inhibition of Dengue virus 2 New Guinea C NS2BH/NS3 serine protease after 15 mins by spectrofluorometer in presence of Boc-Gly-Arg-Arg-AMC; set-up: species or system dengue virus type 2
Summary of the method: (§2)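 His-tagged NS2BH/NS3 complex expressed in E. coli and purified by Talon affinity and Sephadex G-75. 67 nM protease preincubated 15 min at room temperature with 50 µM inhibitor in 200 mM Tris-HCl pH 9.5, 6 mM NaCl, 30% glycerol. Substrate added at 100 µM final (Boc-GKR-AMC for WNV, Boc-GRR-AMC for DENV2) for 15 min. AMC fluorescence read at ex 390/em 465 nm. Activity expressed as percent of no-inhibitor control; triplicate.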

[3] = Inhibition of West Nile virus EG101 NS2BH/NS3 serine protease after 15 mins using Boc-Gly-Lys-Arg-AMC substrate by spectrofluorometry; summary of the method: as §2
[4] = (§3) Cytotoxicity against African green monkey Vero cells after 24 hrs by Cell Titer-Glo assay; type: cell-based; settings: chlorocebus sabaeus, Vero cells
Summary of the method: (§4)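 Vero cells seeded at 5,000 cells/well and grown 24 h at 37°C, 5% CO2. Compound added in triplicate in DMEM with 10% FBS and incubated a further 24 h. Viability read by CellTiter-Glo luminescence. Cytotoxicity expressed relative to no-compound wells; CC50 taken from the dose curve; two independent experiments.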

[5] = biological target: Coagulation factor X (Homo sapiens) (UniProt P00742); assay: Inhibition of protease activity of factor 10a using Boc-Ile-Glu-Gly-Arg-AMC substrate
Coagulation factor X (Homo sapiens), sequence (P00742 41-179 limits assumed): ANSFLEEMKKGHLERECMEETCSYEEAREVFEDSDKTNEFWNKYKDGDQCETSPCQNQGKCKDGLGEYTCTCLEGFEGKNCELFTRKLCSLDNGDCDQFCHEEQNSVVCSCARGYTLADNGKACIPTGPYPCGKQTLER
Coagulation factor X (Homo sapiens), sequence (P00742 235-488 limits assumed): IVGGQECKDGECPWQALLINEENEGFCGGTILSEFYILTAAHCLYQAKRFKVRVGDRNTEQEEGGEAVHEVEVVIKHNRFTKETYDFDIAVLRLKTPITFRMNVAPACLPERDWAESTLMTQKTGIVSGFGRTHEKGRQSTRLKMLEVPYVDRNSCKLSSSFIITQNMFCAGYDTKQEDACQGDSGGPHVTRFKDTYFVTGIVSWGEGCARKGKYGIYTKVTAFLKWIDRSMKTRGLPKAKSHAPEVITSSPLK
Summary of the method: (§5)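 Trypsin (67 nM) or factor Xa (25 nM) preincubated 15 min at room temperature with 50 µM inhibitor in 200 mM Tris-HCl pH 9.5, 6 mM NaCl, 30% glycerol. Substrate added at 100 µM for 15 min: Z-Gly-Pro-Arg-pNA for trypsin, read by absorbance at 405 nm; Boc-Ile-Glu-Gly-Arg-AMC for factor Xa, read by fluorescence. Aprotinin as positive control; triplicate.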

[6] = tested on: West Nile virus; assay: Inhibition of West Nile virus EG101 NS2BH/NS3 serine protease after 15 mins using Boc-Gly-Lys-Arg-AMC substrate assessed as increase in apparent Km/apparent Vmax ratio of substrate by Sigma plot; summary of the method: as §1
[7] = Selectivity index, ratio of CC50 for African green monkey Vero cells to EC50 for West Nile virus EG101; type: toxicity, cell-based; settings: read-out: Selectivity Index
[8] = tested on: West Nile virus; assay: Antiviral activity against West Nile virus EG101 infected in Vero cells assessed as inhibition of viral replication measured 72 hrs post infection by luciferase reporter gene assay; type: functional, organism-based
Summary of the method: (§6)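 Vero cells pretreated 30 min with twofold serial dilutions of inhibitor in MEM with 10% FBS and 1% penicillin-streptomycin. Then infected with WNV reporter virus particles carrying a Renilla luciferase subgenomic replicon (approx. 1 x 10^4 RVPs, MOI 0.5 to 1.0). Lysates assayed for luciferase. EC50 from variable-slope sigmoidal nonlinear regression; triplicate.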

[9] = tested on: West Nile virus; assay: Antiviral activity against West Nile virus EG101 infected in Vero cells assessed as inhibition of viral replication measured 24 hrs post infection by luciferase reporter gene assay; type: functional, organism-based; summary of the method: as §6
[10] = Inhibition of protease activity of trypsin using Z-Gly-Pro-Arg-pNA substrate; summary of the method: as §5
[11] = tested on: West Nile virus; assay: Antiviral activity against West Nile virus EG101 infected in Vero cells assessed as inhibition of viral replication measured 48 hrs post infection by luciferase reporter gene assay; type: functional, organism-based; summary of the method: as §6
[12] = tested on: Vero; assay: as §3; type: cell-based; settings: chlorocebus sabaeus, vero, 24 h; summary of the method: as §4

Cc1cc(=O)oc2cc(NC(=O)[C@H](CCCNC(=N)N)NC(=O)[C@H](CCCCN)NC(=O)CNC(=O)OC(C)(C)C)ccc12 (Boc-Gly-Lys-Arg-{AMC})
Km [1]: 737 µM

CCn1c(SCC(=O)c2ccccc2)nc2ccccc2c1=O
pKi [2]: 4.77 | pKi [3]: 4.43

Oc1ccccc1C(Nc1nccs1)c1ccc2cccnc2c1O (configuration not stated)
CC50 at 24 h [4]: 140 µM | inhibition [5]: inactive | inhibition [6]: Active | selectivity ratio [7]: 100 | inhibition [8]: Active | pKi [2]: 4.52 | inhibition [9]: Active | inhibition [1]: Active | pKi [3]: 5.47 | inhibition [10]: inactive | pEC50 [11]: 5.85

COc1cccc(C(NC(=O)c2ccccc2)c2ccc3cccnc3c2O)c1 (configuration not stated)
Activity [12]: Toxic | pKi [2]: 4.54 | pKi [3]: 5.49
